Measurements reported in ChEMBL document CHEMBL1255517, “CD4 mimics targeting the HIV entry mechanism and their hybrid molecules with a CXCR4 antagonist” (Bioorg Med Chem Lett, 2010).

Columns and labels:
[1] = Selectivity index, ratio of CC50 for human MT-2 cells to IC50 for HIV1 IIIB
[2] = Cytotoxicity against human PM1 cells expressing CCR5 by MTT assay; type: cell-based
Outline: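 Mock-infected PM1/CCR5 cells were exposed to compound, with viability read by MTT. CC50 is the concentration that reduces viability by 50%. Values are means with standard deviation from at least three independent experiments.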

PM1 = assay: Inhibition of CD4-induced monoclonal antibody 4C11 binding to HIV1 JR-FL infected in human PM1 cells expressing CCR5 at 100 uM after 15 mins by FACS analysis (reference value: 27.60)
[3] = tested on: Human immunodeficiency virus 1; assay: Antiviral activity against HIV1 3B infected in human PM1 cells expressing CCR5 assessed as protection against virus-induced cytopathogenicity by MTT assay; type: functional, organism-based; conditions: Human immunodeficiency virus 1, 3B
Outline: (§1)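 Cells were PM1/CCR5 infected with HIV-1, with viability read by MTT. IC50 is the compound concentration giving 50% protection against virus-induced cytopathogenicity. Values are means with standard deviation from at least three independent experiments.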

[4] = tested on: Human immunodeficiency virus 1; assay: Antiviral activity against HIV1 MNA infected in human PM1 cells expressing CCR5 assessed as protection against virus-induced cytopathogenicity by MTT assay; type: functional, organism-based; conditions: Human immunodeficiency virus 1, MNA
Outline: as §1

[5] = tested on: Human immunodeficiency virus 1; assay: Antiviral activity against HIV1 isolate 89.6 infected in human PM1 cells expressing CCR5 assessed as protection against virus-induced cytopathogenicity by MTT assay; type: functional, organism-based; conditions: Human immunodeficiency virus 1, isolate 89.6, PM1
Outline: as §1

[6] = tested on: Human immunodeficiency virus 1; assay: Antiviral activity against HIV1 3B infected in human MT2 cells assessed as protection against virus-induced cytopathogenicity by MTT assay; type: functional, organism-based
[7] = Selectivity index, ratio of CC50 for human PM1 cells expressing CCR5 to IC50 for HIV1 MNA; type: functional
[8] = Cytotoxicity against human MT2 cells by MTT assay; type: cell-based
[9] = target: C-X-C chemokine receptor type 4 (Homo sapiens, UniProt P61073); assay: Displacement of [125I]-SDF-1-alpha from CXCR4 expressed in CHO cells; type: cell-based
[10] = tested on: Human immunodeficiency virus 1; assay: Antiviral activity against HIV1 MTA infected in human PM1 cells expressing CCR5 assessed as protection against virus-induced cytopathogenicity by MTT assay; type: functional, organism-based; conditions: Human immunodeficiency virus 1, MTA
Outline: as §1

[11] = Human immunodeficiency virus 1, 3B, MT2

C-X-C chemokine receptor type 4, sequence (P61073 whole entry): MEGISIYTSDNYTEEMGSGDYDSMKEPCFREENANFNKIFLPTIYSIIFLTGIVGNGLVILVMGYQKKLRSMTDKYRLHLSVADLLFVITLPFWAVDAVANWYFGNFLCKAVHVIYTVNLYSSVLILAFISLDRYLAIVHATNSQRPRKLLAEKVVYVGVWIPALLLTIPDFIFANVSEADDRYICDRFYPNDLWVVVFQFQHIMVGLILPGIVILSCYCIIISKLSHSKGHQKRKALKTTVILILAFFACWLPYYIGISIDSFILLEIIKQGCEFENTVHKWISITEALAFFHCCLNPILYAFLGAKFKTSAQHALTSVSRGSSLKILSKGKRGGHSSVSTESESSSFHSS

Row | SMILES | CC50 [2] [µM] | RFU (PM1) | IC50 [3] [µM] | further results
1 | N=C(N)NCCC[C@H](NC(=O)[C@@H]1CSSC[C@H](NC(=O)[C@H](Cc2ccc3ccccc3c2)NC(=O)[C@H](CCCNC(=N)N)NC(=O)[C@H](CCCNC(=N)N)NC(=O)c2ccc(F)cc2)C(=O)N[C@@H](Cc2ccc(O)cc2)C(=O)N[C@@H](CCCNC(N)=O)C(=O)N[C@@H](CCCNC(=N)N)C(=O)N[C@H](CCCCNC(=O)CCC(=O)NCCCCN2CCC(NC(=O)C(=O)Nc3ccc(Cl)cc3)CC2)C(=O)N2CCC[C@H]2C(=O)N[C@@H](Cc2ccc(O)cc2)C(=O)N[C@@H](CCCNC(=N)N)C(=O)N[C@@H](CCCNC(N)=O)C(=O)N1)C(N)=O [listing 1 of 2 here] |  |  |  | Selectivity Index [1]: 169
2 | N=C(N)NCCC[C@H](NC(=O)[C@@H]1CSSC[C@H](NC(=O)[C@H](Cc2ccc3ccccc3c2)NC(=O)[C@H](CCCNC(=N)N)NC(=O)[C@H](CCCNC(=N)N)NC(=O)c2ccc(F)cc2)C(=O)N[C@@H](Cc2ccc(O)cc2)C(=O)N[C@@H](CCCNC(N)=O)C(=O)N[C@@H](CCCNC(=N)N)C(=O)N[C@H](CCCCNC(=O)CCC(=O)NCCCCCCCCN2CCC(NC(=O)C(=O)Nc3ccc(Cl)cc3)CC2)C(=O)N2CCC[C@H]2C(=O)N[C@@H](Cc2ccc(O)cc2)C(=O)N[C@@H](CCCNC(=N)N)C(=O)N[C@@H](CCCNC(N)=O)C(=O)N1)C(N)=O [listing 1 of 2 here] |  |  |  | Selectivity Index [1]: 244
3 | O=C(O)CN1CCC(NC(=O)C(=O)Nc2ccc(Cl)cc2)CC1 | 260 | 11.9 | > 100 | 
4 | Cc1ccc(NC(=O)C(=O)NC2CC(C)(C)NC(C)(C)C2)cc1 | 210 | 8.66 |  | IC50 [4]: 15 µM
5 | CN1CCC(NC(=O)C(=O)Nc2ccc(Cl)cc2)CC1 | > 300 | 33.6 | 67 | IC50 [5]: > 100 µM
6 | Cc1cn([C@H]2C[C@H](N=[N+]=[N-])[C@@H](CO)O2)c(=O)[nH]c1=O [ZIDOVUDINE] |  |  |  | IC50 [6, 11]: 0.0493 µM
7 | CC(C)C(=O)N1CCC(NC(=O)C(=O)Nc2ccc(Cl)cc2)CC1 | 45 | 8.27 | > 100 | 
8 | NC(=O)NCCC[C@@H]1NC(=O)[C@H](CCCN=C(N)N)NC(=O)[C@H](Cc2ccc(O)cc2)NC(=O)[C@@H]2CCCN2C(=O)[C@@H](CCCCNC(=O)CCC(=O)NCCCCCCN2CCC(NC(=O)C(=O)Nc3ccc(Cl)cc3)CC2)NC(=O)[C@H](CCCN=C(N)N)NC(=O)[C@H](CCCNC(N)=O)NC(=O)[C@H](Cc2ccc(O)cc2)NC(=O)[C@@H](NC(=O)[C@H](Cc2ccc3ccccc3c2)NC(=O)[C@H](CCCN=C(N)N)NC(=O)[C@H](CCCN=C(N)N)NC(=O)c2ccc(F)cc2)CSSC[C@@H](C(=O)N[C@@H](CCCN=C(N)N)C(N)=O)NC1=O [listing 1 of 2 here] |  |  |  | Selectivity Index [1]: 219
9 | CC1(C)CC(NC(=O)C(=O)Nc2ccc(Cl)cc2)CC(C)(C)N1 | 110 | 18.4 | 8 | IC50 [6, 11]: 2.1 µM; IC50 [4]: 12 µM; Selectivity Index [7]: 19.2; IC50 [5]: 10 µM
10 | CC(=O)N1CCC(NC(=O)C(=O)Nc2ccc(Cl)cc2)CC1 | > 300 | 29.1 | > 100 | IC50 [5]: > 100 µM
11 | Cc1ccc(NC(=O)C(=O)NC2CCNCC2)cc1 | 190 | 46 |  | IC50 [4]: 20 µM
12 | O=C(Nc1ccc(Cl)cc1)C(=O)NC1CCNCC1 | 100 | 49.9 |  | IC50 [4]: 8 µM
13 | NC(=O)NCCC[C@@H]1NC(=O)[C@H](CCCN=C(N)N)NC(=O)[C@H](Cc2ccc(O)cc2)NC(=O)[C@@H]2CCCN2C(=O)[C@@H](CCCCNC(=O)CCC(=O)NCCCCCCN2CCC(NC(=O)C(=O)Nc3ccc(Cl)cc3)CC2)NC(=O)[C@H](CCCN=C(N)N)NC(=O)[C@H](CCCNC(N)=O)NC(=O)[C@H](Cc2ccc(O)cc2)NC(=O)[C@@H](NC(=O)[C@H](Cc2ccc3ccccc3c2)NC(=O)[C@H](CCCN=C(N)N)NC(=O)[C@H](CCCN=C(N)N)NC(=O)c2ccc(F)cc2)CSSC[C@@H](C(=O)N[C@@H](CCCN=C(N)N)C(N)=O)NC1=O [listing 2 of 2 here] |  |  |  | CC50 [8]: 8 µM; IC50 [6, 11]: 0.0365 µM; EC50 [9]: 0.0187 µM
14 | N=C(N)NCCC[C@H](NC(=O)[C@@H]1CSSC[C@H](NC(=O)[C@H](Cc2ccc3ccccc3c2)NC(=O)[C@H](CCCNC(=N)N)NC(=O)[C@H](CCCNC(=N)N)NC(=O)c2ccc(F)cc2)C(=O)N[C@@H](Cc2ccc(O)cc2)C(=O)N[C@@H](CCCNC(N)=O)C(=O)N[C@@H](CCCNC(=N)N)C(=O)N[C@H](CCCCNC(=O)CCC(=O)NCCCCCCCCN2CCC(NC(=O)C(=O)Nc3ccc(Cl)cc3)CC2)C(=O)N2CCC[C@H]2C(=O)N[C@@H](Cc2ccc(O)cc2)C(=O)N[C@@H](CCCNC(=N)N)C(=O)N[C@@H](CCCNC(N)=O)C(=O)N1)C(N)=O [listing 2 of 2 here] |  |  |  | CC50 [8]: 8.6 µM; IC50 ([6]; mt2): 0.0353 µM; EC50 [9]: 0.0071 µM
15 | O=C(O)CCC(=O)N1CCC(NC(=O)C(=O)Nc2ccc(Cl)cc2)CC1 | > 300 | 26.1 | > 100 | IC50 [5]: > 100 µM
16 | O=C(Nc1ccc(Br)cc1)C(=O)NC1CCNCC1 | 50 | 52.3 |  | IC50 [4]: 6 µM
17 | N=C(N)NCCC[C@H](NC(=O)[C@@H]1CSSC[C@H](NC(=O)[C@H](Cc2ccc3ccccc3c2)NC(=O)[C@H](CCCNC(=N)N)NC(=O)[C@H](CCCNC(=N)N)NC(=O)c2ccc(F)cc2)C(=O)N[C@@H](Cc2ccc(O)cc2)C(=O)N[C@@H](CCCNC(N)=O)C(=O)N[C@@H](CCCNC(=N)N)C(=O)N[C@H](CCCCNC(=O)CCC(=O)NCCCCN2CCC(NC(=O)C(=O)Nc3ccc(Cl)cc3)CC2)C(=O)N2CCC[C@H]2C(=O)N[C@@H](Cc2ccc(O)cc2)C(=O)N[C@@H](CCCNC(=N)N)C(=O)N[C@@H](CCCNC(N)=O)C(=O)N1)C(N)=O [listing 2 of 2 here] |  |  |  | CC50 [8]: 8.6 µM; IC50 [6, 11]: 0.0509 µM; EC50 [9]: 0.0044 µM
18 | CC(C)CN1CCC(NC(=O)C(=O)Nc2ccc(Cl)cc2)CC1 | > 300 | 15.1 | > 100 | IC50 [10]: 28 µM
19 | CC1(C)CC(NC(=O)C(=O)Nc2ccc(Br)cc2)CC(C)(C)N1 | 93 |  |  | 
